Experimental data taken from ChEMBL document CHEMBL1137710, “Synthesis and in vitro antitumor activity of new quinoxaline derivatives” (2009).

Assays:
Type in all cases: functional
[1] = tested on: IGROV-1; test: Growth inhibition of human IGROV1 cells after 48 hrs by sulforhodamine B assay; settings: IGROV-1, 48 h
In short: (§1)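 NCI 60-human-tumor-cell-line panel, with compounds tested over a 5-log dose range. Values are taken from dose-response curves as log10 molar concentrations: GI50 is 50% net growth inhibition, TGI is total growth inhibition, and LC50 is 50% net cell death.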

[2] = tested on: K562; test: Growth inhibition of human K562 cells after 48 hrs by sulforhodamine B assay; settings: K562, 48 h; in short: as §1
[3] = tested on: NCI-H460; test: Anticancer activity against human NCI-H460 cells assessed as cell growth at 100 uM after 48 hrs by sulforhodamine B assay; settings: NCI-H460, 48 h, read-out: Activity
[4] = tested on: NCI-H522; test: Growth inhibition of human NCI-H522 cells after 48 hrs by sulforhodamine B assay; settings: NCI-H522, 48 h; in short: as §1
[5] = tested on: OVCAR-4; test: Growth inhibition of human OVCAR4 cells after 48 hrs by sulforhodamine B assay; settings: OVCAR-4, 48 h; in short: as §1
[6] = tested on: DU-145; test: Growth inhibition of human DU145 cells after 48 hrs by sulforhodamine B assay; settings: DU-145, 48 h; in short: as §1
[7] = tested on: TK-10; test: Growth inhibition of human TK10 cells after 48 hrs by sulforhodamine B assay; settings: TK-10, 48 h
In short: (§2)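 Run in the NCI 60-human-tumour-cell-line panel, tested over a 5-log dose range. Dose–response curves gave three values per cell line, each as a log10 molar concentration: GI50 (50% inhibition of net cell growth), TGI (total inhibition of net growth) and LC50 (50% net cell death). The mean graph midpoint is the arithmetic mean over all lines, with insensitive lines entered at the highest concentration tested.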

[8] = tested on: A549; test: Growth inhibition of human A549 cells after 48 hrs by sulforhodamine B assay; settings: A549, 48 h; in short: as §1
[9] = tested on: SF-295; test: Growth inhibition of human SF295 cells after 48 hrs by sulforhodamine B assay; settings: SF-295, 48 h; in short: as §1
[10] = tested on: HCT-116; test: Growth inhibition of human HCT116 cells after 48 hrs by sulforhodamine B assay; settings: HCT-116, 48 h; in short: as §1
[11] = tested on: CAKI-1; test: Growth inhibition of human Caki1 cells after 48 hrs by sulforhodamine B assay; settings: CAKI-1, 48 h; in short: as §1
[12] = tested on: OVCAR-8; test: Growth inhibition of human OVCAR8 cells after 48 hrs by sulforhodamine B assay; settings: OVCAR-8, 48 h; in short: as §1
[13] = tested on: PC-3; test: Growth inhibition of human PC3 cells after 48 hrs by sulforhodamine B assay; settings: PC-3, 48 h; in short: as §1
[14] = tested on: M14; test: Growth inhibition of human M14 cells after 48 hrs by sulforhodamine B assay; settings: M14, 48 h; in short: as §1
[15] = tested on: SF-268; test: Growth inhibition of human SF268 cells after 48 hrs by sulforhodamine B assay; settings: SF-268, 48 h; in short: as §1
[16] = Growth inhibition of human Hs 578T cells after 48 hrs by sulforhodamine B assay; in short: as §1
[17] = tested on: SK-MEL-5; test: Growth inhibition of human SK-MEL-5 cells after 48 hrs by sulforhodamine B assay; settings: SK-MEL-5, 48 h; in short: as §1
[18] = tested on: LOX IMVI; test: Growth inhibition of human LOXIMVI cells after 48 hrs by sulforhodamine B assay; in short: as §1
[19] = tested on: OVCAR-5; test: Growth inhibition of human OVCAR5 cells after 48 hrs by sulforhodamine B assay; settings: OVCAR-5, 48 h; in short: as §1
[20] = tested on: COLO 205; test: Growth inhibition of human COLO205 cells after 48 hrs by sulforhodamine B assay; settings: COLO 205, 48 h; in short: as §1
[21] = tested on: MDA-MB-435; test: Growth inhibition of human MDA-MB-435 cells after 48 hrs by sulforhodamine B assay; settings: MDA-MB-435, 48 h; in short: as §1
[22] = tested on: 786-0; test: Growth inhibition of human 786-0 cells after 48 hrs by sulforhodamine B assay; settings: 786-0, 48 h; in short: as §1
[23] = tested on: SK-MEL-28; test: Growth inhibition of human SK-MEL-28 cells after 48 hrs by sulforhodamine B assay; settings: SK-MEL-28, 48 h; in short: as §1
[24] = tested on: U-251; test: Growth inhibition of human U251 cells after 48 hrs by sulforhodamine B assay; settings: U-251, 48 h; in short: as §2
[25] = tested on: RXF 393; test: Growth inhibition of human RXF393 cells after 48 hrs by sulforhodamine B assay; settings: RXF 393, 48 h; in short: as §1
[26] = tested on: SW-620; test: Growth inhibition of human SW620 cells after 48 hrs by sulforhodamine B assay; settings: SW-620, 48 h; in short: as §2
[27] = tested on: MCF7; test: Anticancer activity against human MCF7 cells assessed as cell growth at 100 uM after 48 hrs by sulforhodamine B assay; settings: MCF7, 48 h, read-out: Activity
[28] = tested on: MDA-MB-231; test: Growth inhibition of human MDA-MB-231 cells after 48 hrs by sulforhodamine B assay; settings: MDA-MB-231, 48 h; in short: as §1
[29] = tested on: NCI/ADR-RES; test: Growth inhibition of human NCI/ADR-RES cells after 48 hrs by sulforhodamine B assay; in short: as §1
[30] = tested on: NCI-H322M; test: Growth inhibition of human NCI-H322M cells after 48 hrs by sulforhodamine B assay; in short: as §1
[31] = read-out: pLC50 (the source's name) (converted)

Nc1cc(N)c2nc(-c3ccccc3)c(NCc3ccc(Cl)c(Cl)c3)nc2c1
GI50 [1]: 1.95 µM
CC50 [1, 31]: 29.5 µM
TGI ([1]; read-out: pTGI (converted)): 5.89 µM
GI50 [2]: 3.09 µM
LC50 [2]: > 100 µM
TGI ([2]; read-out: pTGI (converted)): 17.8 µM
growth at 100 µM [3]: 0%
GI50 [4]: 2.04 µM
LC50 [4]: 22.4 µM
TGI ([4]; read-out: pTGI (converted)): 4.9 µM
GI50 [5]: 11.7 µM
CC50 [5, 31]: > 100 µM
TGI ([5]; read-out: pTGI (converted)): > 100 µM
GI50 [6]: 16.2 µM
CC50 [6, 31]: 69.2 µM
TGI ([6]; read-out: pTGI (converted)): 33.1 µM
GI50 [7]: 12.9 µM
CC50 [7, 31]: 72.4 µM
TGI ([7]; read-out: pTGI (converted)): 30.2 µM
GI50 [8]: 10.7 µM
LC50 [8]: 69.2 µM
TGI ([8]; read-out: pTGI (converted)): 27.5 µM
GI50 [9]: 15.5 µM
LC50 (50% net cell kill) [9]: 89.1 µM
TGI ([9]; read-out: pTGI (converted)): 37.2 µM
GI50 [10]: 11.5 µM
LC50 (concentration causing 50% net cell death) [10]: 50.1 µM
TGI ([10]; read-out: pTGI (converted)): 24 µM
GI50 [11]: 13.2 µM
CC50 [11, 31]: > 100 µM
TGI ([11]; read-out: pTGI (converted)): 52.5 µM
GI50 [12]: 3.39 µM
CC50 [12, 31]: > 100 µM
TGI ([12]; read-out: pTGI (converted)): 13.5 µM
GI50 [13]: 1.74 µM
CC50 [13, 31]: 19.1 µM
TGI ([13]; read-out: pTGI (converted)): 5.13 µM
GI50 [14]: 15.8 µM
CC50 [14, 31]: 75.9 µM
TGI ([14]; read-out: pTGI (converted)): 34.7 µM
GI50 [15]: 20 µM
LC50 [15]: > 100 µM
TGI ([15]; read-out: pTGI (converted)): 55 µM
GI50 [16]: 5.89 µM
CC50 [16, 31]: > 100 µM
TGI ([16]; read-out: pTGI (converted)): 46.8 µM
GI50 [17]: 3.47 µM
CC50 [17, 31]: 34.7 µM
TGI ([17]; read-out: pTGI (converted)): 10.7 µM
GI50 [18]: 2.14 µM
GI50 [19]: 24 µM
CC50 [19, 31]: 69.2 µM
TGI ([19]; read-out: pTGI (converted)): 40.7 µM
GI50 [20]: 17 µM
LC50 (50% net cell kill) [20]: 66.1 µM
TGI ([20]; read-out: pTGI (converted)): 33.9 µM
GI50 [21]: 2.75 µM
CC50 [21, 31]: 52.5 µM
TGI ([21]; read-out: pTGI (converted)): 7.59 µM
GI50 [22]: 13.2 µM
CC50 [22, 31]: 70.8 µM
TGI ([22]; read-out: pTGI (converted)): 30.2 µM
GI50 [23]: 18.6 µM
CC50 [23, 31]: 93.3 µM
TGI ([23]; read-out: pTGI (converted)): 41.7 µM
GI50 [24]: 2.09 µM
LC50 (50% net cell kill) [24]: > 100 µM
GI50 [25]: 3.09 µM
CC50 [25, 31]: > 100 µM
TGI ([25]; read-out: pTGI (converted)): 17 µM
GI50 [26]: 3.24 µM
CC50 [26, 31]: > 100 µM
TGI ([26]; read-out: pTGI (converted)): 9.77 µM
growth at 100 µM [27]: 0%
GI50 [28]: 1.58 µM
CC50 [28, 31]: > 100 µM
TGI ([28]; read-out: pTGI (converted)): 4.47 µM
GI50 [29]: 17.4 µM
CC50 [29, 31]: > 100 µM
TGI ([29]; read-out: pTGI (converted)): 45.7 µM
GI50 [30]: 13.5 µM
LC50 [30]: 69.2 µM
TGI ([30]; read-out: pTGI (converted)): 30.2 µM
